Data from ChEMBL document CHEMBL5303300, “EUbOPEN Chemogenomics Library - Multiplex” (2023).
Where “and” joins values, the source holds several entries; their conditions need not be identical. Identical values can stand only once.

Test system: Fibroblast
Assay: Multiplex assay against human fibroblast
Assay type: toxicity, cell-based
Details: number of replicates 2
In short: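 Hoechst33342, BioTracker Green Microtubule Cytoskeleton Dye, MitoTracker Red and Annexin V Alexa Fluor 680 were added to live cells at seeding, and imaging on a CQ1 microscope at 37°C and 5% CO2 followed compound addition. Gating by CellPathfinder machine learning separated cells into Hoechst high-intensity objects or normal cells, then normal cells into healthy, pyknosed or fragmented nuclei, then pyknosed cells into mitotic or apoptotic. Per cents of healthy-nucleus cells are reported for the tubulin, mitochondrial-mass and membrane-permeability phenotypes.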

[1] = 12 h, 1 µM, compound concentration 1 uM
[2] = 12 h, 10 µM, compound concentration 10 uM
[3] = 24 h, 1 µM, compound concentration 1 uM
[4] = 24 h, 10 µM, compound concentration 10 uM
[5] = 48 h, 1 µM, compound concentration 1 uM
[6] = 48 h, 10 µM, compound concentration 10 uM

CNC(=O)c1c(F)cccc1Nc1nc(Nc2cc3c(cc2OC)CCN3C(=O)CN(C)C)nc2[nH]ccc12
Population Apoptotic (%) [1]: 26% and 33% | Population Fragmented Nuclei (%) [1]: 9% and 14% | Population Healthy Nuclei (%) [1]: 66% and 70% | Population Hoechst High Intensity Objects (%) [1]: 0% | Population Membrane Permeable-Phenotype (%) [1]: 6% and 2% | Population Mitochondria Different-Phenotype (%) [1]: 0% and 3% | Population Mitotic Cells (%) [1]: 73% and 66% | Population Normal (%) [1]: 100% and 99% | Population Pyknosed Nuclei (%) [1]: 24% and 14% | Population Tubulin-Different-Phenotype (%) [1]: 7% and 20% | Total Cell Count [1]: 166 and 190 | Population Apoptotic (%) [2]: 61% and 48% | Population Fragmented Nuclei (%) [2]: 11% and 13% | Population Healthy Nuclei (%) [2]: 16% and 26% | Population Hoechst High Intensity Objects (%) [2]: 0% | Population Membrane Permeable-Phenotype (%) [2]: 34% and 21% | Population Mitochondria Different-Phenotype (%) [2]: 3% | Population Mitotic Cells (%) [2]: 38% and 51% | Population Normal (%) [2]: 100% | Population Pyknosed Nuclei (%) [2]: 72% and 59% | Population Tubulin-Different-Phenotype (%) [2]: 80% and 51% | Total Cell Count [2]: 162 and 196 | Population Apoptotic (%) [3]: 27% and 47% | Population Fragmented Nuclei (%) [3]: 11% and 9% | Population Healthy Nuclei (%) [3]: 67% and 80% | Population Hoechst High Intensity Objects (%) [3]: 0% | Population Membrane Permeable-Phenotype (%) [3]: 2% and 1% | Population Mitochondria Different-Phenotype (%) [3]: 0% and 4% | Population Mitotic Cells (%) [3]: 72% and 52% | Population Normal (%) [3]: 100% and 99% | Population Pyknosed Nuclei (%) [3]: 20% and 10% | Total Cell Count [3]: 159 and 167 | Population Apoptotic (%) [4]: 70% and 79% | Population Fragmented Nuclei (%) [4]: 16% and 11% | Population Healthy Nuclei (%) [4]: 18% and 17% | Population Hoechst High Intensity Objects (%) [4]: 1% and 0% | Population Membrane Permeable-Phenotype (%) [4]: 72% and 73% | Population Mitochondria Different-Phenotype (%) [4]: 6% and 7% | Population Mitotic Cells (%) [4]: 29% and 20% | Population Normal (%) [4]: 98% and 99% | Population Pyknosed Nuclei (%) [4]: 64% and 71% | Population Tubulin-Different-Phenotype (%) [4]: 75% and 65% | Total Cell Count [4]: 159 and 152 | Population Apoptotic (%) [5]: 58% and 81% | Population Fragmented Nuclei (%) [5]: 13% and 15% | Population Healthy Nuclei (%) [5]: 73% and 76% | Population Hoechst High Intensity Objects (%) [5]: 0% | Population Membrane Permeable-Phenotype (%) [5]: 2% and 1% | Population Mitochondria Different-Phenotype (%) [5]: 0% | Population Mitotic Cells (%) [5]: 41% and 18% | Population Normal (%) [5]: 100% | Population Pyknosed Nuclei (%) [5]: 13% and 8% | Population Tubulin-Different-Phenotype (%) [5]: 3% and 5% | Total Cell Count [5]: 178 and 200 | Population Apoptotic (%) [6]: 90% and 93% | Population Fragmented Nuclei (%) [6]: 37% and 31% | Population Healthy Nuclei (%) [6]: 20% and 24% | Population Hoechst High Intensity Objects (%) [6]: 0% | Population Membrane Permeable-Phenotype (%) [6]: 75% and 48% | Population Mitochondria Different-Phenotype (%) [6]: 3% and 0% | Population Mitotic Cells (%) [6]: 9% and 6% | Population Normal (%) [6]: 100% and 99% | Population Pyknosed Nuclei (%) [6]: 41% and 43% | Population Tubulin-Different-Phenotype (%) [6]: 62% and 57% | Total Cell Count [6]: 158 and 145
